# Compound activity (PubChem BioAssay)
# Compounds with a hit are over-represented: about 3.8% of the library has one in this group of screens.
# T cell modulator: modulators of CD8 T cell-vesicle binding, primary screen, mouse 2C CD8+ T cells, flow cytometry; 2C CD8+ T cell-vesicle binding; hits give low values; response (vesicle binding), % at 7 µM; actives 0.068% (n = 330,000); AID 2052, 2009;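 active = response, share of CD8 T cells binding vesicles, and their 90th percentile fluorescence all below set limits, cut at about 80% in these data, passing the limit was not always enough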;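 also: values below 100% mean blocked vesicle binding to the CD8+ T cells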
#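 Benchmarks: naked versus QL9-loaded vesicles / Assay system: purified 2C TCR transgenic mouse naive CD8+ T cells / Technique: high-throughput flow cytometry with anti-B7-1 and anti-CD8 staining / Timing: Cell–vesicle co-incubation 1.5 h at 37 °C, staining 20 min on ice / Read-out: percent CD8+ FL2 mean versus row control / Probe or stimulus: QL9-loaded Drosophila micro-vesicles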
# rCAG binder: binders of r(CAG) RNA repeats, primary screen, biochemical, fluorescence; r(CAG) RNA repeat, TO-PRO-1 dye displacement fluorescence; inhibition, % at 3 µM; actives 1.3% (n = 370,000); AID 651821, 2012;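 active = inhibition above the plate cutoff, the mean of all test compounds on that plate plus 3 SD, cut at about 35% in these data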;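 also: higher means more dye released from RNA so lower well fluorescence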
# Beta2AR agonist: beta2AR agonists driving receptor internalization, primary screen, cell-based, FAP fluorogen, flow cytometry; Am2.2-beta2AR cells; response, % (concentration not given with the values); actives 0.43% (n = 340,000);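 active = response above a set limit, near 3 SD of response in nonfluorescent compounds, cut at about 42% in these data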
# Target sequence (P07550 whole entry, looked up): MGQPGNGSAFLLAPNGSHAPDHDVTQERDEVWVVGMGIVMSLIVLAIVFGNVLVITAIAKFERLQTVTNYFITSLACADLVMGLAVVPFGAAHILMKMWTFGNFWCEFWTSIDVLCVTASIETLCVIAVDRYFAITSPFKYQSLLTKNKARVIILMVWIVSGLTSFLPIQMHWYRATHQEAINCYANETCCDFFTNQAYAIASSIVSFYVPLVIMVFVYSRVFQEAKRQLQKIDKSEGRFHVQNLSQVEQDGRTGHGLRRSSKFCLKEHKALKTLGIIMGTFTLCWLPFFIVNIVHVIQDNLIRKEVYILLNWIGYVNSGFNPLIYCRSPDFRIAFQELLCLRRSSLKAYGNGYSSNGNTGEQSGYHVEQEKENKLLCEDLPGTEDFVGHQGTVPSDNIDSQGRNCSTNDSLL
# MPTP inh: mitochondrial permeability transition pore inhibitors, primary screen, biochemical, isolated mouse mitochondria, absorbance; actives 1.4% (n = 360,000); AID 602449, 2012; inhibition, % at 10 µM; Ca2+ swelling absorbance, 30 min;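 active = inhibition of 50% or more, scaled per plate between neutral and stimulator controls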
# Exocytosis inh: LAMP-1 surface exposure blockers, TALL-104 cells – cell-based, flow cytometry, MLPCN library, primary screen; TALL-104 LAMP-1 surface exposure; cells stimulated with thapsigargin and PMA; AID 651702, 2012; inhibition, % at 10 µM; actives 0.66% (n = 360,000);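 active = inhibition above about 55%, limit read from the data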
# V-ATPase pH: regulators of yeast V-ATPase proton pumping, primary screen, pHLuorin cytosolic pH fluorescence; S. cerevisiae; response, % at 10 µM; actives 0.37% (n = 350,000); AID 504577, 2011; in the data active = response mostly above about 7.3%, no sharp cut-off; inactive = mostly below about 5.4%; also: actives read high
# rCAG binder conf: small molecules binding CAG repeat RNA – biochemical, fluorescence, confirmation | AID 652065, 2013 | shares compounds with rCAG binder | actives 70% (n = 4,300) | inhibition, % at 3 µM | r(CAG) RNA repeat, TO-PRO-1 dye displacement fluorescence;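 active = inhibition above a per-plate cutoff, the mean inhibition of sample wells plus 3 SD, cut at about 35% in these data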;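 also: loss of TO-PRO-1 fluorescence as compound displaces dye from 1x1 AA loop RNA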
# dCAG dye counter: displacement of TO-PRO-1 from CAG DNA duplex, counter-screen for rCAG RNA repeat binder project, biochemical, fluorescence, TO-PRO-1 dye, d(CAG) DNA oligo; inhibition, % at 3 µM; actives 94% (n = 4,300); shares compounds with rCAG binder; d(CAG) DNA oligo TO-PRO-1 dye displacement;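 active = inhibition above its plate's cutoff, the mean test-well inhibition plus 3 SD, cut at about 4.8% in these data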;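 also: hits displace the dye from DNA and so lower well fluorescence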
# A number is an active result; n = inactive; x = no result shown.
SMILES,T cell modulator,rCAG binder,Beta2AR agonist,MPTP inh,Exocytosis inh,V-ATPase pH,rCAG binder conf,dCAG dye counter
O=S1(=O)c2ccc(Br)cc2OC[C@H](Cc2ccccc2)N1Cc1cn(Cc2ccc(Cl)cc2)nn1,x,n,x,x,x,x,x,x
Cc1cc(SCC(=O)N/N=C/c2ccc(O)c(O)c2)nc2ccccc12,n,n,n,n,n,n,x,x
CCOC(=O)C1=C(C)N=c2s/c(=C\c3ccc(OCC(=O)O)cc3)c(=O)n2C1c1ccc(Cl)cc1 (stereo not drawn),n,55,n,n,n,n,73,36
CCCCCOc1ccc(C2C(C(=O)c3ccc(C)o3)=C(O)C(=O)N2c2cc(C)on2)cc1 (stereo not drawn),n,36.2,n,n,n,n,49.5,15.2
CCCOc1cccc(C2C(C(=O)c3cc4ccccc4o3)=C(O)C(=O)N2c2cc(C)on2)c1 (stereo not drawn),n,43.5,n,n,n,n,76.6,35.8
CC1=Nc2ccccc2/C1=C\c1nc(-c2ccccc2)oc1O,n,60.2,n,n,n,n,37.0,16.6
COc1ccc(N2C(=O)C3C(c4ccc(C(=O)O)cc4)NC(Cc4ccccc4)(C(=O)O)C3C2=O)c([N+](=O)[O-])c1 (stereo not drawn),n,37.2,n,n,n,n,n,6.6
Cc1ccc(-n2[nH]c(C)c(C=Nc3ccc(S(=O)(=O)Nc4nccs4)cc3)c2=O)cc1C,n,56.1,n,n,n,n,75.4,38.0
C=CCn1c(Cc2cccs2)nnc1SCC(=O)Nc1ccc(C)cc1,x,n,x,x,x,x,x,x
CCCCCCCCN1C(=O)[C@@H](CC(=O)NCc2cccs2)C[C@@]2(C(=O)OC)C1=C[C@H](COCc1ccccc1)O[C@@H]2C,x,n,x,x,x,x,x,x
CCOc1cc(/C=C2/C(=N)N3C(=NC2=O)SN=C3S(C)(=O)=O)ccc1OS(=O)(=O)c1ccccc1,n,x,n,n,n,n,x,x
Cc1sc(NC(=O)C2CC=CCC2C(=O)O)c(C(=O)OC(C)C)c1C (stereo not drawn),n,41,n,n,n,n,n,5.8
CCOC(=O)CC[C@@H]1CC[C@]2(CCCN(S(=O)(=O)c3ccccc3)C2)O1,x,n,x,x,x,x,x,x
O=C(O)Cc1ccc(N2N=C(c3ccccc3)CC2=O)cc1,x,68,x,n,n,x,n,6.0
COC(=O)C1CN(Cc2ccc(Cl)cc2)CCS(=O)(=O)N1Cc1cn(Cc2ccccc2)nn1 (stereo not drawn),x,n,x,x,x,x,x,x
O=C(CSc1nnc(-c2cccnc2)n1-c1ccc(Cl)cc1)c1ccc(F)cc1,x,n,x,x,x,x,x,x
COc1ccc(-c2nc(/C=C3\C(C)=Nc4ccccc43)c(O)o2)cc1,n,51.5,n,n,n,n,34.8,20.1
CCOc1ccc(NS(=O)(=O)c2ccc(NS(=O)(=O)c3ccccc3)cc2)cc1,n,36,n,n,n,n,n,n
Cc1ccc(C(=O)c2coc3c2C(=O)C(=O)c2ccccc2-3)cc1,n,n,n,n,n,n,x,x
FC(F)(F)c1ccc(-c2nc3ccccc3s2)cc1,x,n,x,n,n,x,x,x
CCC(NC(=O)Cc1c(C)c2ccc(OC)c(C)c2oc1=O)C(=O)NC(Cc1ccc(Cl)cc1)C(=O)O (stereo not drawn),n,36,n,n,n,n,41,8.8
O=c1[nH]nc(Cc2ccccc2)c2ccccc12,n,n,n,n,n,n,x,x
Cc1ccc2oc(-c3cccc(NC(=O)Cn4cnc5c(=O)n(C)c(=O)n(C)c54)c3)nc2c1,n,x,x,x,x,x,x,x
Cc1c(OC(C(=O)O)c2ccccc2)ccc2c1oc(=O)c1ccccc12 (stereo not drawn),n,36,n,n,n,n,48,14
CC1(c2ccccc2)CC(C)(C)N(C(N)=O)c2ccccc21 (stereo not drawn),n,n,n,n,n,n,x,x
SMILES,T cell modulator,rCAG binder,Beta2AR agonist,MPTP inh,Exocytosis inh,V-ATPase pH,rCAG binder conf,dCAG dye counter
CN(C(=O)C1CCN(c2cncnc2)CC1)C1CCCCC1,x,n,x,x,x,x,x,x
O=C1CS/C(=N/N=C/c2ccc(OS(=O)(=O)c3ccccc3)cc2)N1,n,40,n,n,n,n,38,9.7
O=C(OCCNc1nc(-c2ccccc2)nc2ccccc12)c1cccnc1,n,n,n,n,n,n,x,x
Cc1c(Cc2ccccc2)c(=O)oc2cc(OCC(=O)NC(Cc3ccc(Cl)cc3)C(=O)O)ccc12 (stereo not drawn),n,52,n,n,n,n,66,25
Cc1ccc(S(=O)(=O)N2[C@@H](c3ccccc3F)C(C(=O)O)=CC[C@H]2c2cccs2)cc1,n,45,n,n,n,n,46,12
Cc1sc2ncnc(Sc3nnnn3-c3ccccc3)c2c1C,n,n,n,n,n,n,x,x
COC(=O)c1cccc(Cn2ccc3ccc(-c4ccc5ccn(C(=O)c6ccc(C)cc6)c5c4)cc32)c1,x,n,x,x,x,x,x,x
CCCSc1nnc(NC(=O)CSc2nc3[nH]c(=O)cc(O)c3s2)s1,n,37.5,n,n,n,n,n,7.8
COc1ccc(N2CCN(CCNS(=O)(=O)c3c(C(C)C)cc(C(C)C)cc3C(C)C)CC2)cc1,x,n,x,x,x,x,x,x
CN1OC[C@@H]2CN(C(=O)c3ccc([N+](=O)[O-])cc3)[C@H](c3ccccc3Br)C[C@@H]21,x,n,x,x,x,x,x,x
O=C(N/N=C1/CC2CCC1C2)c1cc2ccccc2cc1O (stereo not drawn),n,51,n,n,n,n,n,n
O=C(Nc1ccccc1C(=O)Nc1nnc(C(F)(F)F)s1)c1ccccc1Cl,n,65,n,n,n,n,71,30
Cc1ccnc(Nc2nc(-c3ccccc3)cs2)c1,n,n,n,n,n,n,x,x
CCOC(=O)C1=C(C)N=c2s/c(=C\c3ccc(O)c([N+](=O)[O-])c3)c(=O)n2C1c1ccccc1OC (stereo not drawn),n,52,n,n,n,n,88,64
CC1(C(=O)NS(=O)(=O)c2ccc(Cl)s2)CCN1C(=O)c1ccc(C2CCCCC2)cc1 (stereo not drawn),x,66,x,n,n,x,74,37
CC(C)c1nnc2n1N=C(c1ccc(Cl)cc1)CS2,n,n,n,n,n,n,x,x
COc1cc(C=NNc2ccc(S(=O)(=O)Nc3ccccc3C(=O)O)cc2[N+](=O)[O-])ccc1O,n,90,n,n,n,n,91,69
CC1=Nc2ccccc2/C1=C/c1nc(-c2ccc(C)s2)oc1O,n,46.2,n,n,n,n,41.9,21.5
